ChEMBL document CHEMBL1148274, “Bile acid amides derived from chiral amino alcohols: novel antimicrobials and antifungals” (Bioorg Med Chem Lett, 2004)
≈ marks a conversion by molar mass, not a printed value.

How the values were obtained:
[1] = test system: Klebsiella aerogenes; assay: Antibacterial activity against gram negative bacteria Enterobacter aerogens was determined by twofold Micro-broth dilution assay; type: functional, organism-based
Summary of the method: (§1)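 Broth microdilution with two-fold serial dilutions of compound added to pre-inoculated microtitre plates. Inoculum diluted in phosphate-buffered saline to 10^6 cfu/mL, then plated at a final 10^3 cells per 150 µL medium. Controls were medium plus inoculum and a solvent control at the highest-concentration solvent level. Plates incubated at 37 °C and read by OD at 600 nm. IC50 is the concentration giving 50% of control-inoculum growth.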

[2] = test system: Aspergillus flavus; assay: Antifungal activity against Aspergillus flavus was determined by twofold Micro-broth dilution assay; type: functional, organism-based
Summary of the method: (§2)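 Fungal strains tested by two-fold serial broth microdilution in microtitre plates. Cells diluted in phosphate-buffered saline to 10^6 cfu/mL and inoculated at a final 10^3 cells per 150 µL medium. Medium/inoculum and solvent controls were included. Incubation at 28 °C, then OD read at 600 nm. IC50 is the concentration at which growth is 50% of the control inoculum.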

[3] = test system: Staphylococcus epidermidis; assay: Antibacterial activity against gram positive bacteria Staphylococcus epidermidis was determined by twofold Micro-broth dilution assay; type: functional, organism-based; summary of the method: as §1
[4] = test system: Aspergillus niger; assay: Antifungal activity against Aspergillus niger was determined by twofold Micro-broth dilution assay; type: functional, organism-based; summary of the method: as §2
[5] = test system: Histoplasma capsulatum; assay: Antifungal activity against Histoplasma capsulatum was determined by twofold Micro-broth dilution assay; type: functional, organism-based
Summary of the method: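 Fungal broth microdilution. Cells were diluted to 10^6 cfu/mL in phosphate-buffered saline and seeded at a final 10^3 cells per well. Two-fold serial compound dilutions were added. Plates carried inoculum-only and solvent controls, the solvent matched to the highest concentration. After incubation at 28 °C, OD was read at 600 nm. IC50 is the concentration where growth is 50% of control.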

[6] = test system: Enterococcus faecalis; assay: Antibacterial activity against gram positive bacteria Enterococcus faecalis was determined by twofold Micro-broth dilution assay; type: functional, organism-based; summary of the method: as §1
[7] = test system: Salmonella typhi; assay: Antibacterial activity against gram negative bacteria Salmonella typhi was determined by twofold Micro-broth dilution assay; type: functional, organism-based, Salmonella enterica subsp. enterica serovar Typhi; settings: Salmonella enterica
[8] = test system: Staphylococcus aureus; assay: Antibacterial activity against gram positive bacteria Staphylococcus aureus was determined by twofold Micro-broth dilution assay; type: functional, organism-based; summary of the method: as §1
[9] = test system: Streptococcus mutans; assay: Antibacterial activity against gram positive bacteria Streptococcus mutans was determined by twofold Micro-broth dilution assay; type: functional, organism-based; summary of the method: as §1
[10] = test system: Candida albicans; assay: Antifungal activity against Candida albicans was determined by twofold Micro-broth dilution assay; type: functional, organism-based; summary of the method: as §2
[11] = test system: Salmonella typhimurium; assay: Antibacterial activity against gram negative bacteria Salmonella Typhimurium was determined by twofold Micro-broth dilution assay; type: functional, organism-based, Salmonella enterica subsp. enterica serovar Typhimurium; settings: Salmonella enterica; summary of the method: as §1
[12] = test system: Shigella flexneri; assay: Antibacterial activity against gram negative bacteria Shigella flexenerii was determined by twofold Micro-broth dilution assay; type: functional, organism-based; summary of the method: as §1
[13] = test system: Cryptococcus neoformans; assay: Antifungal activity against Cryptococcus neoformans was determined by twofold Micro-broth dilution assay; type: functional, organism-based; summary of the method: as §2
[14] = test system: Trichophyton rubrum; assay: Antifungal activity against Trichophyton rubrum was determined by twofold Micro-broth dilution assay; type: functional, organism-based; summary of the method: as §2
[15] = test system: Sporothrix schenckii; assay: Antifungal activity against Sporothrix schenck ii was determined by twofold Micro-broth dilution assay; type: functional, organism-based; summary of the method: as §2
[16] = test system: Escherichia coli; assay: Antibacterial activity against gram negative bacteria Escherichia coli was determined by twofold Micro-broth dilution assay; type: functional, organism-based; summary of the method: as §1
[17] = test system: Nannizzia gypsea; assay: Antifungal activity against Microsporum gypseum was determined by twofold Micro-broth dilution assay; type: functional, organism-based; summary of the method: as §2
[18] = test system: Sporothrix schenckii; assay: Antifungal activity against Sporothrix schenck ii was determined by twofold Micro-broth dilution assay; No data; type: functional, organism-based; summary of the method: as §2
[19] = test system: Nannizzia gypsea; assay: Antifungal activity against Microsporum gypseum was determined by twofold Micro-broth dilution assay; No data; type: functional, organism-based; summary of the method: as §2
[20] = Aspergillus flavus, read-out: IC50
[21] = Aspergillus niger, read-out: IC50
[22] = Candida albicans, read-out: IC50
[23] = Trichophyton rubrum, read-out: IC50
[24] = Sporothrix schenckii, read-out: IC50
[25] = Nannizzia gypsea, read-out: IC50

Compound | IC50 [1] [µg/mL] | IC50 [2, 20] [µg/mL] | IC50 [3] [µg/mL] | IC50 [4, 21] [µg/mL] | IC50 [5] [µg/mL] | IC50 [6] [µg/mL] | IC50 [7] [µg/mL] | IC50 [8] [µg/mL] | IC50 [9] [µg/mL] | IC50 [10, 22] [µg/mL] | IC50 [11] [µg/mL] | IC50 [12] [µg/mL] | IC50 [13] [µg/mL] | IC50 [14, 23] [µg/mL] | IC50 [15, 24] [µg/mL] | IC50 [16] [µg/mL] | IC50 [17, 25] [µg/mL] | also measured
C[C@H](CCC(=O)N[C@@H](CO)[C@@H](O)c1ccccc1)[C@H]1CC[C@H]2[C@@H]3CC[C@@H]4C[C@H](O)CC[C@]4(C)[C@H]3C[C@H](O)[C@]12C | > 250 | > 250 | 220 (≈ 406 µM) | > 250 | > 250 | > 250 | > 250 | > 250 | 60 (≈ 111 µM) | > 250 | > 250 | > 250 | 62.5 (≈ 115 µM) | > 250 | > 250 | > 250 | > 250 | –
C[C@H](CCC(=O)N[C@@H](CO)[C@@H](O)c1ccc([N+](=O)[O-])cc1)[C@H]1CC[C@H]2[C@@H]3CC[C@@H]4C[C@H](O)CC[C@]4(C)[C@H]3C[C@H](O)[C@]12C | > 250 | > 250 | > 250 | > 250 | > 250 | 10 (≈ 17 µM) | > 250 | > 250 | 30 (≈ 51.1 µM) | > 250 | > 250 | > 250 | > 250 | > 250 | > 250 | > 250 | > 250 | –
C[C@H](CCC(=O)N[C@H](CO)[C@H](O)c1ccccc1)[C@H]1CC[C@H]2[C@@H]3C(O)C[C@@H]4C[C@H](O)CC[C@]4(C)[C@H]3C[C@H](O)[C@]12C (stereo partly specified) | > 250 | > 250 | 40 (≈ 71.7 µM) | > 250 | > 250 | 60 (≈ 108 µM) | > 250 | > 250 | 40 (≈ 71.7 µM) | > 250 | > 250 | > 250 | > 250 | > 250 | > 250 | > 250 | > 250 | –
C[C@H](CCC(=O)N[C@H](CO)[C@H](O)c1ccccc1)[C@H]1CC[C@H]2[C@@H]3CC[C@@H]4C[C@H](O)CC[C@]4(C)[C@H]3C[C@H](O)[C@]12C | > 250 | > 250 | 40 (≈ 73.8 µM) | > 250 | > 250 | 60 (≈ 111 µM) | > 250 | 40 (≈ 73.8 µM) | 25 (≈ 46.1 µM) | > 250 | > 250 | > 250 | > 250 | > 250 | > 250 | > 250 | > 250 | –
C[C@H](CCC(=O)N[C@@H](CO)[C@@H](O)c1ccc([N+](=O)[O-])cc1)[C@H]1CC[C@H]2[C@@H]3C(O)C[C@@H]4C[C@H](O)CC[C@]4(C)[C@H]3C[C@H](O)[C@]12C (stereo partly specified) | > 250 | > 250 | > 250 | > 250 | > 250 | > 250 | > 250 | 75 (≈ 124 µM) | 40 (≈ 66.4 µM) | > 250 | > 250 | > 250 | > 250 | > 250 | > 250 | > 250 | > 250 | –
C[C@H](CCC(=O)N[C@H](CO)[C@H](O)c1ccc([N+](=O)[O-])cc1)[C@H]1CC[C@H]2[C@@H]3CC[C@@H]4C[C@H](O)CC[C@]4(C)[C@H]3C[C@H](O)[C@]12C | > 250 | > 250 | 7.5 (≈ 12.8 µM) | > 250 | > 250 | 15 (≈ 25.6 µM) | > 250 | 7.5 (≈ 12.8 µM) | 4 (≈ 6.82 µM) | > 250 | > 250 | > 250 | > 250 | > 250 | > 250 | > 250 | > 250 | –
C[C@H](CCC(=O)N[C@@H](CO)[C@@H](O)c1ccccc1)[C@H]1CC[C@H]2[C@@H]3C(O)C[C@@H]4C[C@H](O)CC[C@]4(C)[C@H]3C[C@H](O)[C@]12C (stereo partly specified) | > 250 | > 250 | 20 (≈ 35.9 µM) | > 250 | > 250 | 40 (≈ 71.7 µM) | > 250 | > 250 | 60 (≈ 108 µM) | > 250 | > 250 | > 250 | > 250 | > 250 | > 250 | > 250 | > 250 | –
C[C@H](CCC(=O)N[C@H](CO)[C@H](O)c1ccc([N+](=O)[O-])cc1)[C@H]1CC[C@H]2[C@@H]3C(O)C[C@@H]4C[C@H](O)CC[C@]4(C)[C@H]3C[C@H](O)[C@]12C (stereo partly specified) | > 250 | > 250 | 100 (≈ 166 µM) | > 250 | > 250 | 60 (≈ 99.5 µM) | > 250 | 75 (≈ 124 µM) | 6 (≈ 9.95 µM) | > 250 | > 250 | > 250 | > 250 | > 250 | > 250 | > 250 | > 250 | –
C[C@@H]1[C@H](O)[C@@H](C)/C=C/C=C/C=C/C=C/C=C/C=C/C=C/[C@H](O[C@@H]2O[C@H](C)[C@@H](O)[C@H](N)[C@@H]2O)C[C@@H]2O[C@](O)(C[C@@H](O)C[C@@H](O)[C@H](O)CC[C@@H](O)C[C@@H](O)CC(=O)O[C@H]1C)C[C@H](O)[C@H]2C(=O)O [AMPHOTERICIN B] | – | 5 (≈ 5.41 µM) | – | 2.5 (≈ 2.71 µM) | – | – | – | – | – | 0.0625 (≈ 0.0676 µM) | – | – | – | 2.5 (≈ 2.71 µM) | – | – | – | IC50 [18]: 5 µg/mL (≈ 5.41 µM); IC50 [19]: 2.5 µg/mL (≈ 2.71 µM)
Clc1ccccc1C(c1ccccc1)(c1ccccc1)n1ccnc1 [CLOTRIMAZOLE] | – | 0.5 (≈ 1.45 µM) | – | 5 (≈ 14.5 µM) | – | – | – | – | – | 0.0312 (≈ 0.0906 µM) | – | – | – | 0.625 (≈ 1.81 µM) | 0.0312 (≈ 0.0906 µM) | – | 0.625 (≈ 1.81 µM) | –
CN[C@@H]1[C@H](O[C@H]2[C@H](O[C@H]3[C@H](O)[C@@H](O)[C@H](N=C(N)N)[C@@H](O)[C@@H]3N=C(N)N)O[C@@H](C)[C@]2(O)C=O)O[C@@H](CO)[C@H](O)[C@H]1O [STREPTOMYCIN] | 1.25 (≈ 2.15 µM) | – | 0.12 (≈ 0.206 µM) | – | – | 1.25 (≈ 2.15 µM) | – | 0.3 (≈ 0.516 µM) | 0.12 (≈ 0.206 µM) | – | 1.25 (≈ 2.15 µM) | 1.25 (≈ 2.15 µM) | – | – | – | 1.25 (≈ 2.15 µM) | – | –
CN[C@H](CC(C)C)C(=O)N[C@H]1C(=O)N[C@@H](CC(N)=O)C(=O)N[C@H]2C(=O)N[C@H]3C(=O)N[C@H](C(=O)N[C@H](C(=O)O)c4cc(O)cc(O)c4-c4cc3ccc4O)[C@H](O)c3ccc(c(Cl)c3)Oc3cc2cc(c3O[C@@H]2O[C@H](CO)[C@@H](O)[C@H](O)[C@H]2O[C@H]2C[C@](C)(N)[C@H](O)[C@H](C)O2)Oc2ccc(cc2Cl)[C@H]1O [VANCOMYCIN] | > 250 | – | 0.3 (≈ 0.207 µM) | – | – | 0.06 (≈ 0.0414 µM) | > 250 | 0.12 (≈ 0.0828 µM) | 0.12 (≈ 0.0828 µM) | – | > 250 | > 250 | – | – | – | > 250 | – | –
NYSTATIN | – | – | – | – | – | – | – | – | – | – | – | – | – | – | – | – | – | IC50 [2]: 2.5 µg/mL; IC50 [4]: 2.5 µg/mL; IC50 [10]: 0.25 µg/mL; IC50 [14]: 2.5 µg/mL; IC50 [15]: 3.125 µg/mL; IC50 [17]: 3.125 µg/mL
